Each structure is given as a SMILES string. In brackets after ≈: the same amount, converted by molar mass.

The assay relates to Mycobacterium tuberculosis. Put plainly: Antitubercular activity against Mycobacterium tuberculosis H37Rv by agar dilution method. The format is functional. The method, boiled down:
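Twofold serial dilutions of compound incorporated into Middlebrook 7H11 agar with OADC supplement, in duplicate wells, at final 12.5, 6.25, 3.125 and 1.56 µg/mL. A known CFU of H37Rv culture was spread on the agar surface, and plates were incubated at 37 °C in 5% CO2. MIC was taken as the lowest concentration giving complete inhibition of colonies.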
By MIC is commonly meant the lowest concentration that inhibits growth of the organism. Read a high MIC as a less susceptible organism. For `COc1ccc(C(c2ccc(OCC(O)CN3CCSCC3)cc2)c2cccs2)cc1` (configuration not stated), the MIC is above 12.5 µg/mL.
In the case of `COc1ccc(C(c2ccc(OCC(O)CN3CCN(Cc4ccccc4)CC3)cc2)c2cccs2)cc1` (configuration not stated), the minimal inhibitory concentration (MIC) is above 12.5 µg/mL.
On to `COc1ccc(C(c2ccc(OCC(O)CNCCCn3ccnc3)cc2)c2cccs2)cc1` (configuration not stated), for which the minimal inhibitory concentration (MIC) is above 12.5 µg/mL.
`CCN(CC)CCCNCC(O)COc1ccc(C(c2ccc(OC)cc2)c2cccs2)cc1` (configuration not stated) came in with an MIC above 12.5 µg/mL.
The same measure for `COc1ccc(C(c2ccc(OCC(O)CN3CCCC3)cc2)c2cccs2)cc1` (configuration not stated): above 12.5 µg/mL; for `COc1ccc(C(c2cccs2)c2ccccc2OCCN2CCCC2)cc1` (configuration not stated): above 12.5 µg/mL; for `NNC(=O)c1ccncc1` [ISONIAZID]: 0.05 µg/mL (≈ 0.365 µM).
`COc1cccc(C(c2ccc(O)cc2)c2cccs2)c1` (configuration not stated) came in with an MIC above 12.5 µg/mL.
Regarding `CCN(CC)CCOc1ccc(C(c2ccc(Cl)cc2)c2cccs2)cc1` (configuration not stated), it took 3.12 µg/mL (≈ 7.8 µM) to inhibit growth (MIC).
`CCN(CC)CCOc1ccc(C(c2ccc(SC)cc2)c2cccs2)cc1` (configuration not stated) had a minimal inhibitory concentration (MIC) of 3.12 µg/mL (≈ 7.58 µM).
The same measure for `CCN(CC)CCOc1ccc(C(c2cccc(OC)c2)c2cccs2)cc1` (configuration not stated): 3.12 µg/mL (≈ 7.89 µM); for `COc1cccc(C(c2ccc(OCCN3CCCCCC3)cc2)c2cccs2)c1` (configuration not stated): 3.12 µg/mL (≈ 7.4 µM); for `COc1cccc(C(c2ccc(OCCN3CCOCC3)cc2)c2cccs2)c1` (configuration not stated): 12.5 µg/mL (≈ 30.5 µM).
For `CO[C@H]1/C=C/O[C@@]2(C)Oc3c(C)c(O)c4c(O)c(c(/C=N/N5CCN(C)CC5)c(O)c4c3C2=O)NC(=O)/C(C)=C\C=C\[C@H](C)[C@H](O)[C@@H](C)[C@@H](O)[C@@H](C)[C@H](OC(C)=O)[C@@H]1C` [RIFAMPIN], 0.1 µg/mL (≈ 0.122 µM) was the least that counted as inhibitory (MIC).
`Clc1ccc(C(c2ccc(OCCN3CCOCC3)cc2)c2cccs2)cc1` (configuration not stated) displayed an MIC of 12.5 µg/mL (≈ 30.2 µM).
The same measure for `COc1ccc(C(c2ccc(O)cc2)c2cccs2)cc1` (configuration not stated): 3.12 µg/mL (≈ 10.5 µM); for `CCN(CC)CCOc1ccccc1C(c1ccc(OC)cc1)c1cccs1` (configuration not stated): above 12.5 µg/mL; for `COc1ccc(C(c2ccc(OCC(O)CNC3CCCCC3)cc2)c2cccs2)cc1` (configuration not stated): 12.5 µg/mL (≈ 27.7 µM).
The compound `CN(C)CCOc1ccc(C(c2ccc(Cl)cc2)c2cccs2)cc1` (configuration not stated) yielded a minimum inhibitory concentration (MIC) of 6.25 µg/mL (≈ 16.8 µM).
Take `COc1ccc(C(c2ccc(OCCN(C)C)cc2)c2cccs2)cc1` (configuration not stated): inhibition of growth (MIC) required 12.5 µg/mL (≈ 34 µM).
Take `COc1ccc(C(c2ccc(OCC(O)CNCCc3ccc(OC)c(OC)c3)cc2)c2cccs2)cc1` (configuration not stated): the MIC is above 12.5 µg/mL.
For `CSc1ccc(C(c2ccc(OCCN3CCOCC3)cc2)c2cccs2)cc1` (configuration not stated), the MIC was above 12.5 µg/mL.
As for `COc1ccc(C(c2ccc(OCC(O)CN3CCN(c4ccccn4)CC3)cc2)c2cccs2)cc1` (configuration not stated), the MIC was above 12.5 µg/mL.
Compound `COc1cccc(C(c2ccc(OCCN(C)C)cc2)c2cccs2)c1` (configuration not stated) registered an MIC of 12.5 µg/mL (≈ 34 µM).
Compound `COc1ccc(C(c2cccs2)c2ccccc2OCCN(C)C)cc1` (configuration not stated) yielded a minimum inhibitory concentration (MIC) above 12.5 µg/mL.
As for `COc1ccc(C(c2ccc(OCCN3CCCCCC3)cc2)c2cccs2)cc1` (configuration not stated), the MIC amounted to 12.5 µg/mL (≈ 29.6 µM).
The result for `COc1ccc(C(c2cccs2)c2ccccc2OCCN2CCCCCC2)cc1` (configuration not stated) reads above 12.5 µg/mL; that for `CSc1ccc(C(c2ccc(O)cc2)c2cccs2)cc1` (configuration not stated), above 12.5 µg/mL.
In the case of `Oc1ccc(C(c2ccc(Cl)cc2)c2cccs2)cc1` (configuration not stated), the minimum inhibitory concentration (MIC) was above 12.5 µg/mL.
Take `CSc1ccc(C(c2ccc(OCCN(C)C)cc2)c2cccs2)cc1` (configuration not stated): the MIC was above 12.5 µg/mL.
`COc1ccc(C(c2ccc(OCC(O)CN3CCN(C)CC3)cc2)c2cccs2)cc1` (configuration not stated) gave an MIC above 12.5 µg/mL.
Take `COc1ccc(C(c2ccc(OCCN3CCOCC3)cc2)c2cccs2)cc1` (configuration not stated): the MIC is above 12.5 µg/mL.
Take `COc1ccc(C(c2ccc(OCC(O)CNCCCN3CCOCC3)cc2)c2cccs2)cc1` (configuration not stated): the MIC was above 12.5 µg/mL.
On to `COc1ccc(C(c2ccc(OCC(O)CN3CCCCC3)cc2)c2cccs2)cc1` (configuration not stated), for which it took 12.5 µg/mL (≈ 28.6 µM) to inhibit growth (MIC).
Take `CCN(CC)CCOc1ccc(C(c2ccc(OC)cc2)c2cccs2)cc1` (configuration not stated): the lowest concentration to inhibit growth (MIC) was 6.25 µg/mL (≈ 15.8 µM).
The same measure for `COc1ccc(C(c2cccs2)c2ccccc2OCCN2CCCCC2)cc1` (configuration not stated): above 12.5 µg/mL.
Compound `CSc1ccc(C(c2ccc(OCCN3CCCCCC3)cc2)c2cccs2)cc1` (configuration not stated) displayed a minimal inhibitory concentration (MIC) of 3.12 µg/mL (≈ 7.13 µM).
